Assay results: ChEMBL document CHEMBL1795234, “Practical synthesis, anticonvulsant, and antimicrobial activity of N-allyl and N-propargyl di(indolyl)indolin-2-ones” (2011)

Legend:
Assay type in all cases: functional
Mus musculus [1] = experiment: Anticonvulsant activity against maximum electric shock-induced seizure in Swiss albino mouse assessed as time spent in tonic flexion phase at 20 mg/kg, ip administered 30 mins before seizure induction by electroconvulsiometer analysis; conditions: route intraperitoneal
Outline: (§1)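 Inbred Swiss albino mice, both sexes, 25–30 g, 7-day adaptation, groups of 5, each used once, tested 10:00–16:00. Compound suspended in 0.5% Tween 80, 20 mg/kg ip 30 min before maximal electroshock; vehicle control group and ip phenytoin 20 mg/kg standard. Seconds spent in flexion, extensor and clonus phases recorded, mean ± SEM.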

Candida albicans = experiment: Antifungal activity against Candida albicans ATCC 10231 at 20 ug/ml after 24 hrs by cup plate method; conditions: ATCC 10231, 24 h, read-out: IZ
Outline: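 C. albicans spores inoculated into lukewarm Sabouraud dextrose agar (pH 5.4, autoclaved 121 °C 15 min) and poured; cups filled with compound at 20 µg/mL, methanol solvent control, Ketoconazole standard. Kept refrigerated 1 h for diffusion, then incubated 24 h at 28 °C; zone of inhibition read.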

Staphylococcus aureus = experiment: Antibacterial activity against methicillin-sensitive Staphylococcus aureus 22 at 20 ug/ml after 24 hrs by cup plate method; conditions: Staphylococcus aureus, 22, 24 h; read-out: IZ
Outline: (§2)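 Cup-plate (well diffusion) on Mueller-Hinton agar; compounds at 20 µg/mL in methanol, 20 µL per well; one well with 20 µL methanol as solvent control; Amikacin standard run alike. Held in refrigerator 1 h for diffusion, then incubated 24 h at 37 °C; zone of inhibition around cup measured.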

Mus musculus [2] = experiment: Anticonvulsant activity against maximum electric shock-induced seizure in Swiss albino mouse assessed as time spent in tonic extensor phase at 20 mg/kg, ip administered 30 mins before seizure induction by electroconvulsiometer analysis; conditions: route intraperitoneal; outline: as §1
Mus musculus [3] = experiment: Anticonvulsant activity against maximum electric shock-induced seizure in Swiss albino mouse assessed as time spent in tonic clonus phase at 20 mg/kg, ip administered 30 mins before seizure induction by electroconvulsiometer analysis; conditions: route intraperitoneal; outline: as §1
Escherichia coli = experiment: Antibacterial activity against Escherichia coli K12 at 20 ug/ml after 24 hrs by cup plate method; conditions: K-12, 24 h, read-out: IZ; outline: as §2

Row | SMILES | Time (Mus musculus [1]) | zone of inhibition at 20 µg/mL (Candida albicans) | zone of inhibition at 20 µg/mL (Staphylococcus aureus) | Time (Mus musculus [2]) | Time (Mus musculus [3]) | zone of inhibition at 20 µg/mL (Escherichia coli)
1 | C#CCn1cc(C2(c3cn(CC#C)c4ccccc34)C(=O)Nc3ccccc32)c2ccccc21 | 4.8 s | 12 mm | 11 mm | 39.2 s | 3.2 s | 10 mm
2 | C=CCn1cc(C2(c3cn(CC=C)c4ccc(OC)cc34)C(=O)Nc3ccc(Br)cc32)c2cc(OC)ccc21 | 4.8 s | 14 mm | 15 mm | 39.2 s | 3.4 s | 14 mm
3 | C=CCn1cc(C2(c3cn(CC=C)c4ccc(OC)cc34)C(=O)Nc3ccccc32)c2cc(OC)ccc21 | 4.8 s | 14 mm | 12 mm | 31.8 s | 3.2 s | 10 mm
4 | C#CCn1cc(C2(c3cn(CC#C)c4ccccc34)C(=O)N(Cc3ccccc3)c3ccccc32)c2ccccc21 | 4.8 s | 13 mm | 15 mm | 39.2 s | 3.2 s | 17 mm
5 | C#CCN1C(=O)C(c2cn(CC#C)c3ccccc23)(c2cn(CC#C)c3ccccc23)c2ccccc21 | 5.4 s | 12 mm | 10 mm | 31.8 s | 3.6 s | 10 mm
6 | O=C1Nc2ccccc2C1(c1cn(C/C=C/c2ccccc2)c2ccccc12)c1cn(C/C=C/c2ccccc2)c2ccccc12 | 4.8 s | 13 mm | 10 mm | 39.6 s | 3.6 s | 14 mm
7 | C=CCn1cc(C2(c3cn(CC=C)c4ccccc34)C(=O)Nc3ccc([N+](=O)[O-])cc32)c2ccccc21 | 4.8 s | 15 mm | 10 mm | 39.2 s | 3.4 s | 10 mm
8 | CC(C)=CCn1cc(C2(c3cn(CC=C(C)C)c4ccc(Br)cc34)C(=O)Nc3ccccc32)c2cc(Br)ccc21 | 4.8 s | 12 mm | 14 mm | 39.6 s | 3.4 s | 12 mm
9 | C=CCn1cc(C2(c3cn(CC=C)c4ccccc34)C(=O)Nc3ccccc32)c2ccccc21 | 5.8 s | 11 mm | 12 mm | 48 s | 3.6 s | 12 mm
10 | C#CCN1C(=O)C(c2cn(CC=C(C)C)c3ccc(Br)cc23)(c2cn(CC=C(C)C)c3ccc(Br)cc23)c2ccccc21 | 5.4 s | 10 mm | 15 mm | 31.6 s | 2.8 s | 15 mm
11 | C=CCn1cc(C2(c3cn(CC=C)c4ccc(OC)cc34)C(=O)N(CC(=O)OCC)c3ccccc32)c2cc(OC)ccc21 | 4.8 s | 10 mm | 12 mm | 31.6 s | 3.4 s | 14 mm
12 | CC(=O)N1CCN(c2ccc(OCC3COC(Cn4ccnc4)(c4ccc(Cl)cc4Cl)O3)cc2)CC1 (centres undefined) [KETOCONAZOLE] |  | 16 mm |  |  |  | 
13 | C=CCn1cc(C2(c3cn(CC=C)c4ccc(OC)cc34)C(=O)Nc3ccc(Cl)cc32)c2cc(OC)ccc21 | 5.8 s | 10 mm | 10 mm | 31.6 s | 3.4 s | 11 mm
14 | O=C1NC(=O)C(c2ccccc2)(c2ccccc2)N1 [PHENYTOIN] | 5.6 s |  |  | 43 s | 3.4 s | 
15 | C#CCn1c(C)c(C2(c3c(C)n(CC#C)c4ccccc34)C(=O)Nc3ccccc32)c2ccccc21 | 5.4 s | 15 mm | 15 mm | 31.6 s | 2.8 s | 15 mm
16 | NCC[C@H](O)C(=O)N[C@@H]1C[C@H](N)[C@@H](O[C@H]2O[C@H](CN)[C@@H](O)[C@H](O)[C@H]2O)[C@H](O)[C@H]1O[C@H]1O[C@H](CO)[C@@H](O)[C@H](N)[C@H]1O [AMIKACIN] |  |  | 17 mm |  |  | 18 mm
